# Results reported in ChEMBL document CHEMBL1157623, “Benzyl 1,2,3,5,11,11a-hexahydro-3,3-dimethyl-1-oxo-6H-imidazo[3',4':1,2]pyridin[3,4-b]indole-2-substituted acetates: One-pot-preparation, anti-tumor activity, docking toward DNA and 3D QSAR analysis” (Bioorg Med Chem, 2010).
# What was measured:
# [1] = test system: MCF7; test: Antiproliferative activity against human MCF7 cells after 3 days by sulforhodamine B assay; format: functional, cell-based; conditions: MCF7, 72 h
# Procedure, shortened: (§1)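 Freshly trypsinized cells seeded at 5000 per well; compounds added from DMSO-diluted stock at 60, 6, 0.6, 0.06 and 0.006 µM. After 3 days, attached cells were fixed with cold 10% trichloroacetic acid, stained with 0.4% sulforhodamine B, the bound dye solubilized, and absorbance read at 562 nm. IC50 is the concentration reducing cell growth by 50%, averaged from at least three independent determinations.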
# [2] = test system: CCRF S-180; test: Antitumor activity against mouse S180 cells xenografted in ICR mouse assessed as tumor weight at 1 mg/kg, ip administered 24 hrs after tumor implantation daily for 7 consecutive days measured after 24 hrs of last dose (Rvb=1.602 +/- 0.391 g); format: functional; conditions: route intraperitoneal
# [3] = test system: A549; test: Antiproliferative activity against human A549 cells after 3 days by sulforhodamine B assay; format: functional, cell-based; conditions: A549, 72 h; procedure, shortened: as §1
# [4] = Antiproliferative activity against human KBVIN cells after 3 days by sulforhodamine B assay; format: functional, cell-based; conditions: 72 h; procedure, shortened: as §1
# [5] = test system: PC-3; test: Antiproliferative activity against human PC3 cells after 3 days by sulforhodamine B assay; format: functional, cell-based; conditions: PC-3, 72 h; procedure, shortened: as §1
# [6] = test system: KB; test: Antiproliferative activity against human KB cells after 3 days by sulforhodamine B assay; format: functional, cell-based; conditions: 72 h; procedure, shortened: as §1
# [7] = Lipophilicity, log K at 10 uM after 40 mins by HPLC analysis; format: physicochemical
# Procedure, shortened: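 Sample at 10^-5 M analysed by reversed-phase C18 HPLC, eluted with CH3OH/H2O 0.7/0.3 at 1 mL/min for 40 min, UV detection at 254.8 nm. Retention time tR recorded; acetone peak taken as t0 (1.591 min). Log K = Log[(tR − t0)/t0].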
# [8] = test system: Mus musculus; test: Toxicity in ICR mouse assessed as change in liver weight at 10 to 500 mg/kg, ip measured on day 7 post dose by necroscopy; format: organism-based; design: dose 10-500 mg/kg, route intraperitoneal; conditions: in vivo
# [9] = test system: CCRF S-180; test: Antitumor activity against mouse S180 cells xenografted in ICR mouse assessed as tumor weight at 0.1 mg/kg, ip administered 24 hrs after tumor implantation daily for 7 consecutive days measured after 24 hrs of last dose (Rvb=1.602 +/- 0.391 g); format: functional; conditions: route intraperitoneal
# [10] = Toxicity in ip dosed ICR mouse measured after 7 days post dose; format: organism-based; conditions: in vivo
# Procedure, shortened: (§2)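 ICR mice, 10–12 weeks old, of both sexes (six males and six females, 12 per group), housed at 21 °C and fasted overnight with water available. They received a single ip injection of 10, 100 or 500 mg/kg in 0.2 mL 0.9% saline. Mice were watched continuously for 7 days for neurotoxic behaviour or death, then killed on day 7 and checked macroscopically (heart, liver, kidneys). LD50 was estimated graphically.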
# [11] = test system: Mus musculus; test: Toxicity in ICR mouse assessed as change in heart weight at 10 to 500 mg/kg, ip measured on day 7 post dose by necroscopy; format: organism-based; design: dose 10-500 mg/kg, route intraperitoneal; conditions: in vivo
# [12] = test system: CCRF S-180; test: Antitumor activity against mouse S180 cells xenografted in ip dosed ICR mouse assessed as decrease in tumor weight administered 24 hrs after tumor implantation daily for 7 consecutive days measured after 24 hrs of last dose; format: functional, organism-based
# [13] = test system: Mus musculus; test: Toxicity in ICR mouse xenografted with mouse S180 cells assessed as brain weight at 1 mg/kg, ip administered 24 hrs after tumor implantation daily for 7 consecutive days measured after 24 hrs of last dose (Rvb=0.31 +/- 0.01 g); format: organism-based, CCRF S-180; design: dose 1 mg/kg, route intraperitoneal; conditions: in vivo
# [14] = test system: Mus musculus; test: Toxicity in ICR mouse xenografted with mouse S180 cells assessed as heart weight at 1 mg/kg, ip administered 24 hrs after tumor implantation daily for 7 consecutive days measured after 24 hrs of last dose (Rvb=0.17 +/- 0.01 g); format: organism-based, CCRF S-180; design: dose 1 mg/kg, route intraperitoneal; conditions: in vivo
# [15] = test system: Mus musculus; test: Toxicity in ICR mouse assessed as mortality up to 500 mg/kg, ip measured after 7 days post dose; format: organism-based; design: dose 500 mg/kg, route intraperitoneal; conditions: in vivo, 168 h; procedure, shortened: as §2
# [16] = test system: Mus musculus; test: Toxicity in ICR mouse xenografted with mouse S180 cells assessed as liver weight at 1 mg/kg, ip administered 24 hrs after tumor implantation daily for 7 consecutive days measured after 24 hrs of last dose (Rvb=2.36 +/- 0.20 g); format: organism-based, CCRF S-180; design: dose 1 mg/kg, route intraperitoneal; conditions: in vivo
# [17] = test system: Mus musculus; test: Toxicity in ICR mouse xenografted with mouse S180 cells assessed as body weight at 1 mg/kg, ip administered 24 hrs after tumor implantation daily for 7 consecutive days measured after 24 hrs of last dose (Rvb=33.3 +/- 2.32 g); format: organism-based, CCRF S-180; design: dose 1 mg/kg, route intraperitoneal; conditions: in vivo
# [18] = test system: Mus musculus; test: Neurotoxicity in ICR mouse assessed as occurrence of neurotoxic behavior at 10 to 500 mg/kg, ip measured up to 7 days post dose; format: toxicity, organism-based; design: dose 10-500 mg/kg, route intraperitoneal; conditions: in vivo, 168 h
# Procedure, shortened: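 Healthy ICR mice, 10–12 weeks old, 12 per group (six male, six female), fasted overnight with water available. Single ip injection of 10, 100 or 500 mg/kg in 0.2 mL 0.9% saline. Monitored continuously up to 7 days for abnormal behavior (tremor, twitch, jumping, tetanus, supination) or death. Sacrificed on day 7; heart, liver and kidneys checked macroscopically.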
# [19] = test system: Mus musculus; test: Toxicity in ICR mouse xenografted with mouse S180 cells assessed as kidney weight at 1 mg/kg, ip administered 24 hrs after tumor implantation daily for 7 consecutive days measured after 24 hrs of last dose (Rvb=0.23 +/- 0.02 g); format: organism-based, CCRF S-180; design: dose 1 mg/kg, route intraperitoneal; conditions: in vivo
# [20] = test system: Mus musculus; test: Toxicity in ICR mouse xenografted with mouse S180 cells assessed as femur weight at 1 mg/kg, ip administered 24 hrs after tumor implantation daily for 7 consecutive days measured after 24 hrs of last dose (Rvb=0.056 +/- 0.006 g); format: organism-based, CCRF S-180; design: dose 1 mg/kg, route intraperitoneal; conditions: in vivo
# [21] = test system: CCRF S-180; test: Antitumor activity against mouse S180 cells xenografted in ICR mouse assessed as tumor weight at 0.01 mg/kg, ip administered 24 hrs after tumor implantation daily for 7 consecutive days measured after 24 hrs of last dose (Rvb=1.602 +/- 0.391 g); format: functional; conditions: route intraperitoneal
# [22] = test system: Mus musculus; test: Toxicity in ICR mouse xenografted with mouse S180 cells assessed as spleen weight at 1 mg/kg, ip administered 24 hrs after tumor implantation daily for 7 consecutive days measured after 24 hrs of last dose (Rvb=0.22 +/- 0.04 g); format: organism-based, CCRF S-180; design: dose 1 mg/kg, route intraperitoneal; conditions: in vivo
# [23] = test system: Mus musculus; test: Toxicity in ICR mouse assessed as change in kidney weight at 10 to 500 mg/kg, ip measured on day 7 post dose by necroscopy; format: organism-based; design: dose 10-500 mg/kg, route intraperitoneal; conditions: in vivo
Structure (SMILES),IC50 [1] [µM],Activity [2] [g],IC50 [3] [µM],IC50 [4] [µM],IC50 [5] [µM],IC50 [6] [µM],log K [7],other results
CC1(C)N2Cc3[nH]c4ccccc4c3C[C@H]2C(=O)N1[C@@H](COCc1ccccc1)C(=O)OCc1ccccc1,19.8,1.793,23.3,42.3,13.9,38.2,1.02,–
CC(C)[C@@H](C(=O)OCc1ccccc1)N1C(=O)[C@@H]2Cc3c([nH]c4ccccc34)CN2C1(C)C,33.7,2.003,44.9,52.2,8.47,52,0.73,–
CC1(C)N2Cc3[nH]c4ccccc4c3C[C@H]2C(=O)N1[C@@H](CC(=O)OCc1ccccc1)C(=O)OCc1ccccc1,7.01,0.746,0.15,38.6,0.04,36.3,0.96,Activity [8]: Non-toxic; Activity [9]: 1.013 g; LD50 at 168 h [10]: > 500 mg/kg; Activity [11]: Non-toxic; Activity [12]: Dose-dependent effect; Activity [13]: 0.31 g; Activity [14]: 0.17 g; Activity [15]: Non-toxic; Activity [16]: 2.26 g; Activity [17]: 33.37 g; Activity [18]: Non-toxic; Activity [19]: 0.23 g; Activity [20]: 0.057 g; Activity [21]: 1.305 g; Activity [22]: 0.24 g; Activity [23]: Non-toxic
CCC(C)[C@@H](C(=O)OCc1ccccc1)N1C(=O)[C@@H]2Cc3c([nH]c4ccccc34)CN2C1(C)C (stereo partly drawn),21.1,2.846,43.6,50.9,10.3,50.1,0.8,–
CC1(C)N2Cc3[nH]c4ccccc4c3C[C@H]2C(=O)N1[C@@H](CCC(=O)OCc1ccccc1)C(=O)OCc1ccccc1,37,1.578,33.6,37.9,35.4,40,1.05,–
CC(C)C[C@@H](C(=O)OCc1ccccc1)N1C(=O)[C@@H]2Cc3c([nH]c4ccccc34)CN2C1(C)C,14.7,2.05,30.6,32.5,7.06,41.1,0.92,–
CC1(C)N2Cc3[nH]c4ccccc4c3C[C@H]2C(=O)N1[C@@H](Cc1ccc(O)cc1)C(=O)OCc1ccccc1,4.44,1.046,0.12,8.35,0.69,18,0.49,Activity [8]: Non-toxic; LD50 at 168 h [10]: > 500 mg/kg; Activity [11]: Non-toxic; Activity [13]: 0.32 g; Activity [14]: 0.16 g; Activity [15]: Non-toxic; Activity [16]: 2.35 g; Activity [17]: 35.85 g; Activity [18]: Non-toxic; Activity [19]: 0.23 g; Activity [20]: 0.056 g; Activity [22]: 0.23 g; Activity [23]: Non-toxic
